Experimental data from ChEMBL document CHEMBL1139860, “Cytotoxic germacranolides and acyclic diterpenoides from the seeds of Carpesium triste” (J Nat Prod, 2007).
≈ marks a conversion by molar mass, not a printed value.

Key:
Assay type in all cases: cell-based
[1] = Cytotoxicity against human SMMC7721 cells after 48 hrs; details: SMMC-7721, 48 h
Summary of the method: (§1)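 SRB assay. Exponentially growing cells were seeded at 5 × 10^3 per well and incubated 24 h, then exposed 48 h to 5-6 concentrations per run, with vincristine sulfate as positive control. Extracted dye absorbance was read at 515 nm. Percent survival was calculated against untreated cells set at 100%. Done in triplicate.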

HL-60 = test: Cytotoxicity against human HL60 cells after 48 hrs; details: HL-60, 48 h; summary of the method: as §1
[2] = Cytotoxicity against human L02 cells after 48 hrs; details: L02, 48 h; summary of the method: as §1

| Structure (SMILES) | IC50 [1] [µg/mL] | IC50 (HL-60) [µg/mL] | IC50 [2] [µg/mL] |
| --- | --- | --- | --- |
| C=C1C(=O)O[C@H]2[C@H]1[C@@H](OC(=O)/C(C)=C\C)C(=O)[C@H](C)CCC[C@](C)(O)[C@@H]2OC(=O)C(C)C | 46.3 (≈ 103 µM) | 3.4 (≈ 7.55 µM) | 72.4 (≈ 161 µM) |
| C=C1C(=O)O[C@H]2[C@H]1[C@@H](OC(=O)C(C)C)[C@H](O)[C@H](C)CCC(=O)[C@](C)(O)[C@@H]2OC(=O)C(C)C | 33.5 (≈ 73.7 µM) | 3.2 (≈ 7.04 µM) | 42.3 (≈ 93.1 µM) |
| CC(=O)OC/C(=C\CC/C(C)=C/CO)CCC[C@H](C)[C@H](O)CC=C(C)C | > 100 | > 100 | > 100 |
| C=C1C(=O)O[C@H]2[C@H]1[C@@H](O)[C@H](OC(=O)CC(C)C)[C@H](C)CCC(=O)[C@](C)(O)[C@@H]2OC(=O)C(C)CC (stereo not given in full) | 29.7 (≈ 61.5 µM) | 10.3 (≈ 21.3 µM) | 57.5 (≈ 119 µM) |
| CC(C)=CC[C@@H](O)[C@@H](C)CCC/C(C)=C/CC/C(C)=C/CO | > 100 | 42.4 (≈ 137 µM) | > 100 |
| CC(=O)OC/C=C(\C)CC/C=C(/CCC[C@H](C)[C@H](O)CC=C(C)C)COC(C)=O | 12.5 (≈ 30.6 µM) | 20.2 (≈ 49.4 µM) | 31.3 (≈ 76.6 µM) |
| C=C1C(=O)O[C@H]2[C@H]1[C@@H](O)[C@H](OC(=O)CC(C)C)[C@H](C)CCC(=O)[C@](C)(O)[C@@H]2OC(=O)C(C)C | 44.8 (≈ 95.6 µM) | 1.7 (≈ 3.63 µM) | 23.1 (≈ 49.3 µM) |
| C=C1C(=O)O[C@H]2[C@H]1[C@@H](OC(=O)C(C)C)C(=O)[C@H](C)CCC[C@](C)(O)[C@@H]2OC(=O)C(C)C [INCASPITOLIDE A] | 97.1 (≈ 221 µM) | 11.8 (≈ 26.9 µM) | 86.4 (≈ 197 µM) |
| C=C1C(=O)O[C@H]2[C@H]1[C@@H](O)[C@H](OC(=O)C(C)C)[C@H](C)CCC(=O)[C@](C)(O)[C@@H]2OC(=O)C(C)C [INCASPITOLIDE D] | 62.5 (≈ 138 µM) | 14.3 (≈ 31.5 µM) | 95.7 (≈ 211 µM) |
| CC[C@]1(O)C[C@H]2CN(CCc3c([nH]c4ccccc34)[C@@](C(=O)OC)(c3cc4c(cc3OC)N(C=O)[C@H]3[C@@](O)(C(=O)OC)[C@H](OC(C)=O)[C@]5(CC)C=CCN6CC[C@]43[C@@H]65)C2)C1.O=S(=O)(O)O [VINCRISTINE SULFATE] | 26.7 | 11.2 | 28.4 |
